Results taken from ChEMBL document CHEMBL2021906, “A synthetic chalcone as a potent inducer of glutathione biosynthesis” (J Med Chem, 2012).
The source made the active and inactive calls. The rule behind the calls is not given here.

What was measured:
MCF7 [1] = assay: Increase in intracellular GSH level in human MCF7 cells expressing antioxidant response element at 10 uM after 24 hrs by HPLC analysis relative to control; type: functional
Procedure, shortened: (§1)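 In 24-well plates, AREc32 cells were treated with 10 μM for 6 or 24 h. Cells were PBS-washed, sonicated, and acidified with meta-phosphoric acid (1% v/v final), then centrifuged. GSH in the supernatant was quantified by reverse-phase HPLC with electrochemical detection (pH 3 sodium phosphate/0.9% methanol mobile phase). Results are expressed as % of untreated control, n = 3.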

MCF7 [2] = assay: Increase in intracellular GSH level in human MCF7 cells expressing antioxidant response element at 10 uM after 6 hrs by HPLC analysis relative to control; type: functional; procedure, shortened: as §1
MCF7 [3] = assay: Increase in intracellular GSH level in human MCF7 cells expressing antioxidant response element at 10 uM after 24 hrs by HPLC analysis; type: functional, cell-based; procedure, shortened: as §1
MCF7 [4] = assay: Increase in intracellular GSH level in human MCF7 cells expressing antioxidant response element at 10 uM after 24 hrs by HPLC analysis in presence of GCL inhibitor buthionine sulfoximine; type: functional, cell-based
MCF7 [5] = assay: Increase in GCLC level in human MCF7 cells expressing antioxidant response element at 20 uM after 6 hrs by SDS-PAGE immunoblotting technique; type: functional, cell-based
Procedure, shortened: (§2)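 AREc32 cells in six-well plates were treated with 20 μM for 6 h, then PBS-washed, sonicated in PBS, and the cleared supernatant concentrated by evaporation. GCL holoenzyme was immunoblotted after native PAGE; GCLC and GCLM after SDS PAGE. α-GAPDH served as internal standard. The experiment was repeated once.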

MCF7 [6] = assay: Cytotoxicity against human MCF7 cells expressing antioxidant response element assessed as LDH release after 48 hrs; type: cell-based; details: MCF7, 48 h
Procedure, shortened: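 MCF-7/AREc32 cells (ARE-luciferase reporter line; DMEM low glucose, 10% FBS, pen/strep, Geneticin, 37 °C, 5% CO2) exposed to 0–60 μM for 48 h. LDH activity measured in medium and cell lysate via NADH consumption at 340 nm after pyruvate addition. Percent LDH release = supernatant/(supernatant + lysate) × 100. n = 3.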

MCF7 [7] = assay: Increase in GCLM level in human MCF7 cells expressing antioxidant response element at 20 uM after 6 hrs by SDS-PAGE immunoblotting technique; type: functional, cell-based; procedure, shortened: as §2
MCF7 [8] = assay: Increase in GCL holoenzyme formation in human MCF7 cells expressing antioxidant response element at 20 uM after 24 hrs by native-PAGE immunoblotting technique; type: functional, cell-based
MCF7 [9] = assay: Increase in GCL holoenzyme formation in human MCF7 cells expressing antioxidant response element at 20 uM after 6 hrs by native-PAGE immunoblotting technique; type: functional, cell-based; procedure, shortened: as §2
MCF7 [10] = assay: Increase in intracellular GSH level in human MCF7 cells expressing antioxidant response element at 10 uM after 24 hrs in presence of catalytic antioxidant MnTDE-1,3IP5+; type: functional, cell-based
Procedure, shortened: (§3)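 AREc32 cells received 10 μM for 24 h along with 20 μM buthionine sulfoximine, SP600125, SB203580 or MnTDE-1,3-IP5+. Intracellular GSH was measured by HPLC with electrochemical detection after sonication and meta-phosphoric acid extraction. n = 3, with group differences tested at P < 0.05.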

[11] = target: T1, Nuclear factor erythroid 2-related factor 2 (Homo sapiens) (UniProt Q16236); assay: Induction of Nrf2 transcriptional activity in human MCF7 cells antioxidant response element at 5 uM after 18 hrs by luciferase reporter gene assay in presence of catalytic antioxidant MnTDE-1,3-IP5+; type: cell-based
T1 sequence (whole entry): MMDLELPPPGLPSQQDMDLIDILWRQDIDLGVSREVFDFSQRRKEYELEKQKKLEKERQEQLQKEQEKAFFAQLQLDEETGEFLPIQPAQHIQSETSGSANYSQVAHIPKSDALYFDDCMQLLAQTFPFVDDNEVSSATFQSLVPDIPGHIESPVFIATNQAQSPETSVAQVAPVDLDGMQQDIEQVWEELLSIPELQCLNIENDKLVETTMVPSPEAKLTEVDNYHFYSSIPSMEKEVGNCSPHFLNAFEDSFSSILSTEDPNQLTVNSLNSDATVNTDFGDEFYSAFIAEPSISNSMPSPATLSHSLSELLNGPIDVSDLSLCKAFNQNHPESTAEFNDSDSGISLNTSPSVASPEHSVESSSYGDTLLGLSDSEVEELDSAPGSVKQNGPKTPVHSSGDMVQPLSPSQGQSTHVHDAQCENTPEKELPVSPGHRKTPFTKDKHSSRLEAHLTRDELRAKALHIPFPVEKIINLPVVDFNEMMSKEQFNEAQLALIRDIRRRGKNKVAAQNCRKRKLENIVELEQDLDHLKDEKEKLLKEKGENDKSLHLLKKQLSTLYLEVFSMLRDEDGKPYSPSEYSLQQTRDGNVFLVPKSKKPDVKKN

[12] = target: T1, Nuclear factor erythroid 2-related factor 2 (Homo sapiens); assay: Induction of Nrf2 transcriptional activity in human MCF7 cells antioxidant response element at 5 uM after 18 hrs by luciferase reporter gene assay relative to sulforaphane; type: cell-based
Procedure, shortened: (§4)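 AREc32 cells (stable ARE-driven firefly luciferase) grown in 12-well plates to ~60% confluence were exposed to 5 μM for 18 h, alongside sulforaphane or tBHQ at 5 μM. Cells were lysed and centrifuged, and luciferase activity was read on a luminometer using an enhanced luciferase kit. n = 4.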

[13] = target: T1, Nuclear factor erythroid 2-related factor 2 (Homo sapiens); assay: Induction of Nrf2 transcriptional activity in human MCF7 cells antioxidant response element at 5 uM after 18 hrs by luciferase reporter gene assay relative to 2,5-DHC; type: cell-based; procedure, shortened: as §4
[14] = target: T1, Nuclear factor erythroid 2-related factor 2 (Homo sapiens); assay: Induction of Nrf2 transcriptional activity in human MCF7 cells antioxidant response element at 5 uM after 18 hrs by luciferase reporter gene assay relative to tert-butylhydroquinone; type: cell-based; procedure, shortened: as §4
MCF7 [15] = assay: Increase in intracellular GSH level in human MCF7 cells expressing antioxidant response element at 10 uM after 24 hrs in presence of JNK inhibitor SP600125; type: functional, cell-based; procedure, shortened: as §3
[16] = target: T1, Nuclear factor erythroid 2-related factor 2 (Homo sapiens); assay: Induction of Nrf2 transcriptional activity in human MCF7 cells antioxidant response element at 5 uM after 18 hrs by luciferase reporter gene assay in presence of p38 MAPK inhibitor SB203580; type: cell-based
MCF7 [17] = assay: Increase in intracellular GSH level in human MCF7 cells expressing antioxidant response element at 10 uM after 24 hrs in presence of p38 MAPK inhibitor SB203580; type: functional, cell-based; procedure, shortened: as §3
[18] = target: T1, Nuclear factor erythroid 2-related factor 2 (Homo sapiens); assay: Induction of Nrf2 transcriptional activity in human MCF7 cells antioxidant response element at 5 uM after 18 hrs by luciferase reporter gene assay in presence of JNK inhibitor SP600125; type: cell-based

| SMILES | Activity (MCF7 [1]) | Activity (MCF7 [2]) | further results |
| --- | --- | --- | --- |
| COc1ccc(C(=O)/C=C/c2cccc(F)c2)c(OC)c1 | 173% | 78% | – |
| COc1cccc(OC)c1C(=O)/C=C/c1ccccc1Cl | 211% | 105% | – |
| O=C(/C=C/c1ccccc1)c1ccccc1 [CHALCONE] | 115% | 103% | – |
| COc1cccc(OC)c1C(=O)/C=C/c1cccc(Cl)c1 | 165% | 88% | – |
| CC(C)(C)c1cc(O)ccc1O | – | – | Activity (MCF7 [3]): Active; Activity (MCF7 [4]): inactive |
| COc1ccc(C(=O)/C=C/c2c(Cl)cccc2Cl)c(O)c1 | 193% | 107% | – |
| COc1cc(O)c(C(=O)/C=C/c2c(F)cccc2F)c(OC)c1 | 226% | 135% | – |
| COc1cc(OC)c(C(=O)/C=C/c2c(Cl)cc(Cl)cc2Cl)c(OC)c1 | 246% | 119% | – |
| COc1cc(O)c(C(=O)/C=C/c2c(Cl)cccc2Cl)c(OC)c1 | 250% | 119% | – |
| COc1ccc(C(=O)/C=C/c2ccc(OC)cc2OC)c(O)c1 | 160% | 114% | – |
| COc1cccc(OC)c1C(=O)/C=C/c1cccc(F)c1 | 171% | 82% | – |
| COc1cccc(OC)c1/C=C/C(=O)c1ccccc1 | 189% | 111% | – |
| C[S+]([O-])CCCCN=C=S (racemic) | – | – | Activity (MCF7 [3]): Active; Activity (MCF7 [4]): inactive |
| O=C(/C=C/c1ccccc1)c1cc(O)ccc1O | 177% | 82% | Activity (MCF7 [5]): inactive; Activity (MCF7 [4]): inactive; IC50 (MCF7 [6]): 33 µM; Activity (MCF7 [7]): inactive; Activity (MCF7 [8]): inactive; Activity (MCF7 [9]): Active |
| COc1ccc(C(=O)/C=C/c2c(OC)cccc2OC)c(O)c1 | 231% | 90% | – |
| COc1cccc(OC)c1C(=O)/C=C/c1ccc(F)cc1F | 182% | 104% | – |

| SMILES | Activity (MCF7 [1]) | Activity (MCF7 [2]) | further results |
| --- | --- | --- | --- |
| COc1cccc(OC)c1C(=O)/C=C/c1ccccc1F | 195% | 103% | – |
| COc1cc(OC)c(C(=O)/C=C/c2ccccc2)c(OC)c1 | 209% | 91% | – |
| COc1cccc(OC)c1C(=O)/C=C/c1ccccc1[N+](=O)[O-] | 204% | 106% | – |
| COc1ccc(C(=O)/C=C/c2c(OC)cc(OC)cc2OC)c(O)c1 | 104% | 91% | Activity (MCF7 [4]): inactive |
| COc1ccc(C(=O)/C=C/c2cccc(OC)c2OC)c(O)c1 | 174% | 100% | – |
| COc1cc(OC)c(C(=O)/C=C/c2c(F)cccc2F)c(OC)c1 | 223% | 118% | – |
| COc1cc(O)c(C(=O)/C=C/c2ccccc2Cl)c(OC)c1 | 299% | 107% | Activity (MCF7 [10]): Active; Activity [11]: inactive; Ratio [12]: 4; Ratio [13]: 4; Activity (MCF7 [3]): Active; Ratio [14]: 10; Activity (MCF7 [5]): inactive; Activity (MCF7 [4]): inactive; IC50 (MCF7 [6]): 25 µM; Activity (MCF7 [7]): inactive; Activity (MCF7 [15]): Active; Activity [16]: Active; Activity (MCF7 [17]): Active; Activity [18]: inactive; Activity (MCF7 [9]): Active |
| COc1cc(OC)c(/C=C/C(=O)c2ccc(Cl)c(Cl)c2)c(OC)c1 | 88% | 98% | – |
| COc1ccc(C(=O)/C=C/c2cc(OC)ccc2OC)c(O)c1 | 153% | 100% | – |
| COc1cccc(OC)c1C(=O)/C=C/c1c(Cl)cccc1Cl | 256% | 122% | – |
| O=C(/C=C/c1c(Cl)cccc1Cl)c1ccccc1O | 180% | 108% | – |
| COc1cccc(OC)c1/C=C/C(=O)c1c(Cl)cccc1Cl | 120% | 93% | – |
| COc1ccc(C(=O)/C=C/c2ccccc2Cl)c(OC)c1 | 232% | 109% | – |
| COc1cccc(O)c1C(=O)/C=C/c1c(Cl)cccc1Cl | 183% | 88% | – |
| COc1cc(O)c(C(=O)/C=C/c2ccccc2)c(OC)c1 [FLAVOKAWAIN B] | 191% | 101% | – |
| COc1cccc(OC)c1C(=O)/C=C/c1ccccc1 | 158% | 87% | – |
